# TRPC4 PAM = positive allosteric modulators of TRPC4, primary screen, cell-based, mouse TRPC4beta, HEK293 mu-opioid, Fluo-4 calcium. Short transient receptor potential channel 4 (Mus musculus), Q9QUQ5. DAMGO EC20, Fluo-4 Ca2+ flux; stronger effect = higher value. B-score at 10 µM. 310,000 compounds, 0.42% hits;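 active = B-score of calcium response area above 5 SD of library B-scores, with initial fluorescence ratio within 5 SD of library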;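 note: B-score of integrated fluorescence ratio over time as area under calcium response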
# TRPC6 inhibitor = mouse TRPC6 channel inhibitors, primary screen, cell-based, HEK293, membrane potential dye. Short transient receptor potential channel 6 (Mus musculus), Q61143. AID 2553, 2010. ACh-evoked depolarization; stronger effect = lower value. 310,000 compounds, 1.1% hits. B-score at 10 µM;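 active = B-score under library mean minus 3 SD, initial fluorescence not abnormally high, positive integrated signal ratio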;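 note: B-score derived from integrated fluorescence ratio over the kinetic read; more negative B-score means stronger inhibition of depolarization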
# Target sequence (Q61143 whole entry, looked up): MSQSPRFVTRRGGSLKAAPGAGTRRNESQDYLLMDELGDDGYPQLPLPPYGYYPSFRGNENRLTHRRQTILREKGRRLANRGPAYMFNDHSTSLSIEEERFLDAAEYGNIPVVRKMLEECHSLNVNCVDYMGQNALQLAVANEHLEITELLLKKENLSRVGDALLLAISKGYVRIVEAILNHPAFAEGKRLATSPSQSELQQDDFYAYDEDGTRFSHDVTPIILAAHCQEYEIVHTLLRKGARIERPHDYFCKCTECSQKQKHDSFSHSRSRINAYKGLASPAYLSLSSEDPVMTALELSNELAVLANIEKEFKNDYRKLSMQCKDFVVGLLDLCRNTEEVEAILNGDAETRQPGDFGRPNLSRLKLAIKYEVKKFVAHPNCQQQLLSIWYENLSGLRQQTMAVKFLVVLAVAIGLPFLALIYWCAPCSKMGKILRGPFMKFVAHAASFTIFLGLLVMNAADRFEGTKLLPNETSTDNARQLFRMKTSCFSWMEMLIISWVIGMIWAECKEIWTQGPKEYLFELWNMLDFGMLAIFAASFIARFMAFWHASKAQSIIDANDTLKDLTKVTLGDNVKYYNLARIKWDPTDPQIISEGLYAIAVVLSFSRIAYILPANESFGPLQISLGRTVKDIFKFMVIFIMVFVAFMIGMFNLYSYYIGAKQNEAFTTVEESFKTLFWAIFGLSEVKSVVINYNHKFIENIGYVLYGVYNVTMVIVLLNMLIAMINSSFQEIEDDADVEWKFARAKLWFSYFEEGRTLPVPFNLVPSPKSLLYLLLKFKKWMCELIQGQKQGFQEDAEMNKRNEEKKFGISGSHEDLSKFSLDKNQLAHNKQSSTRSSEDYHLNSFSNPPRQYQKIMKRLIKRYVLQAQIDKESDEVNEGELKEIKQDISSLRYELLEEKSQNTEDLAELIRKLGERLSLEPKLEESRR
# TRPC4 block = inhibitors of mouse TRPC4 channel, primary screen, Fluo4 calcium, HEK293 TRPC4beta/mu-opioid cells; Short transient receptor potential channel 4 (Mus musculus), Q9QUQ5; DAMGO-evoked Fluo4 calcium flux; stronger effect = lower value; B-score at 10 µM; 300,000 compounds, 0.39% hits; AID 2247, 2010;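 active = B-score over 3 SD under the library average, no early fluorescence shift, positive overall ratio signal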
#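 Assay system: HEK293 cells with stable TRPC4beta plus mu-opioid receptor expression. Dosing: single dose. Measured by: Fluo4 Ca2+ flux fluorescence. Also added: DAMGO in two steps, submaximal then maximal. Read-out: B score from integrated Fluo4 fluorescence ratio.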
# TRPC4 act = activators of mouse TRPC4 channel, primary screen, Fluo4 calcium, HEK293 TRPC4beta/mu-opioid cells; Fluo4 calcium fluorescence; stronger effect = higher value; B-score at 10 µM; 310,000 compounds, 0.49% hits;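 active = B-score above 5 SD of library B-scores, and initial fluorescence ratio not above library mean plus 5 SD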;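 note: positive B-score marks a calcium rise read as TRPC4 activation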
#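 Assay system: HEK293 cells stably co-expressing mouse TRPC4beta and mu-opioid receptor / Timing: Fluo4 dye loading 45 min at room temperature, 110 s recording / Signal: Fluo4 calcium-sensitive dye fluorescence, kinetic, 1 Hz baseline / Read-out: integrated baseline-normalised fluorescence ratio, converted to per-well B score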
# TRPC6 activator = mouse TRPC6 channel activators, primary screen, cell-based, HEK293, membrane potential dye | Short transient receptor potential channel 6 (Mus musculus), Q61143 | HEK293-TRPC6 membrane potential dye fluorescence; stronger effect = higher value | B-score at 10 µM | 310,000 compounds, 0.13% hits | AID 2550, 2010;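 active = B-score of the integrated fluorescence ratio above library mean plus 3 SD, and starting fluorescence ratio within library mean plus 5 SD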;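 note: higher score means more depolarization so channel activation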
# TRPC4 spec 2 = mouse TRPC4 off-target activity of TRPC6 inhibitors, second screen. HEK293 TRPC4/MOR, membrane potential dye fluorescence; channel activated by saturating DAMGO dose. AID 2776. inhibition, % at 10 µM. 920 compounds, 42% hits. shares compounds with TRPC6 inhibitor;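 active = compounds whose fluorescence signal differed from control wells by over 3 SD, either direction, in both duplicate plates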
# TRPC4 spec = mouse TRPC4 modulation by TRPC6 hits, confirmation, selectivity assay for TRPC6 inhibitor project, cell-based, HEK293 TRPC4/mu-opioid, membrane potential dye; shares compounds with TRPC6 inhibitor; membrane potential fluorescence; activity change, negative = inhibition, % at 10 µM; 920 compounds, 61% hits; AID 2777, 2010;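 active = rise or fall in signal beyond 3 SD of buffer-only wells in both replicate plates, either sign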;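 note: integrated kinetic ratio of fluorescence range over baseline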
# HEK293 MPD ctr 2-1 = nonspecific membrane potential effects, parental HEK293, confirmation, counter-screen for TRPC6 inhibitor project, cell-based, second counter screen; 920 compounds, 31% hits; signal change vs control, % at 10 µM; shares compounds with TRPC6 inhibitor; parental HEK293 membrane potential dye fluorescence; maximal acetylcholine challenge after compound addition; AID 2779, 2010;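 active = membrane potential signal moving either way by over 3 SD of the maximum-effect control, in both duplicate plates, meaning non-specific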
# HEK293 MPD ctr-1 = membrane potential modulation in parental HEK293, confirmation, counter-screen for TRPC6 inhibitor project, cell-based. shares compounds with TRPC6 inhibitor. parental HEK293 membrane potential dye fluorescence. membrane potential signal change, % at 10 µM. 920 compounds, 60% hits;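 active = membrane potential signal shifting up or down by more than 3 SD of buffer-only wells, on both duplicate plates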
# HEK293 MPD ctr-2 = parental HEK293 membrane potential modulation, confirmation, counter-screen for TRPC6 modulator project, cell-based | shares compounds with TRPC6 inhibitor | membrane potential dye fluorescence | membrane potential signal change, % at 10 µM | 2,400 compounds, 51% hits;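 active = membrane potential signal moves up or down beyond 5 SD from buffer-only wells, on both duplicate plates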
# HEK293 MPD ctr 2-2 = parental HEK293 nonspecific activity of TRPC6 modulators, second screen; shares compounds with TRPC6 inhibitor; membrane potential dye fluorescence; after compound, maximal acetylcholine stimulation; inhibition, % at 10 µM; 2,400 compounds, 14% hits;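 active = membrane potential signal drops by more than 5 SD from the mean control signal, in both duplicate plates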;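 note: plate controls were acetylcholine ECmax control wells for no effect and buffer only wells for full effect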
# TRPC4 ctr mod = TRPC4 modulation by TRPC6 hit compounds, confirmation, selectivity assay for TRPC6 modulator project, cell-based, HEK293 TRPC4/mu-opioid, membrane potential dye, mouse; membrane potential fluorescence; AID 488927, 2010; shares compounds with TRPC6 inhibitor; percent change from control (negative = decrease, positive = increase), % at 10 µM; 2,400 compounds, 69% hits;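 active = membrane potential signal moved up or down beyond 5 SD of buffer control wells, in both duplicate plates, actives on both sides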;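 note: plate controls were assay buffer wells for no effect and DAMGO maximal-effect wells for full effect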
# TRPC4 ctr inh 2 = second selectivity test of TRPC6 modulators against mouse TRPC4; shares compounds with TRPC6 inhibitor; HEK293 TRPC4/mu-opioid, membrane potential dye fluorescence; stimulated with maximal-effect DAMGO; inhibition, % at 10 µM; 2,400 compounds, 55% hits; AID 488928;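 active = drop in membrane potential signal beyond 5 SD of the control wells in both duplicate plates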;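 note: TRPC4 counter screen for TRPC6 hits run under conditions tuned for TRPC6 not TRPC4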
# TRPC6 block conf = mouse TRPC6 channel inhibitors, confirmation, HEK293 cells, membrane potential dye, duplicate. shares compounds with TRPC6 inhibitor. ACh-evoked depolarization. inhibition, % at 10 µM. 3,300 compounds, 43% hits. AID 488960, 2010;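 active = fluorescence ratio falls more than 5 SD below the full-stimulation control mean, in both duplicate runs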;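 note: integrated fluorescence ratio of peak minus minimum over baseline after agonist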
# TRPC6 act confirm = mouse TRPC6 channel activators, confirmation, HEK293 cells, membrane potential dye, duplicate; shares compounds with TRPC6 inhibitor; HEK293-TRPC6 membrane potential dye fluorescence, FDSS; activation, % at 10 µM; 2,800 compounds, 11% hits; AID 488961, 2010;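 active = ratio signal rise beyond 5 SD above unstimulated control wells' mean, seen in both duplicate runs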;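 note: plate controls were buffer EC0 wells for no effect and acetylcholine ECmax response for full effect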
# The depositor's hits bear a star; i = inactive; . = no result shown. Only some compounds are listed: those with a hit (about 2.3% of all), similar ones and a draw of the others.
SMILES,TRPC4 PAM,TRPC6 inhibitor,TRPC4 block,TRPC4 act,TRPC6 activator,HEK293 MPD ctr-2,HEK293 MPD ctr 2-2,TRPC4 ctr mod,TRPC4 ctr inh 2,TRPC6 block conf,TRPC6 act confirm,others
Cc1ccc(S(=O)(=O)CCN2CCC(n3cccc3)CC2)cc1,i,i,i,i,i,.,.,.,.,.,.,
CCOC(=O)c1c(C)n(-c2ccc(F)cc2)c2ccc(O)cc12,i,i,i,i,i,.,.,.,.,.,.,
CC(C)(C)N(Cc1ccccc1)C(=O)COC(=O)CSc1ccc([N+](=O)[O-])cc1,i,i,i,i,i,.,.,.,.,.,.,
CN(C)CCCN(C(=O)c1ccco1)c1nc2c(F)cccc2s1,i,-9.79*,i,i,i,.,.,.,.,107.4%*,i,TRPC4 spec 2=18.0%*;TRPC4 spec=-31.9%*;HEK293 MPD ctr 2-1=25.5%*;HEK293 MPD ctr-1=-299.5%*
Cc1cc(C)c(NC(=O)CN2C(=O)CC(C)S(=O)(=O)c3ccccc32)c(C)c1 (centres undefined),i,i,i,i,i,.,.,.,.,.,.,
COc1ccc(-c2n[nH]c(C)c2-c2cc(OC)ccc2O)cc1,i,-6.05*,i,i,i,i,i,i,i,i,i,
CCc1occc(=O)c1Oc1cc(NN2CCCCC2)c([N+](=O)[O-])cc1[N+](=O)[O-],i,-7.43*,i,i,i,.,.,.,.,i,i,TRPC4 spec 2=i;TRPC4 spec=i;HEK293 MPD ctr 2-1=i;HEK293 MPD ctr-1=i
COc1ccc(S(=O)(=O)Nc2noc3ccccc23)cc1,i,-6.69*,i,i,i,.,.,.,.,i,i,TRPC4 spec 2=i;TRPC4 spec=i;HEK293 MPD ctr 2-1=i;HEK293 MPD ctr-1=i
CC1CCCCN1S(=O)(=O)c1cnc(Cl)c(Br)c1 (centres undefined),i,i,i,i,17.6*,i,i,i,i,.,164.5%*,
Cc1nn(-c2ccc([N+](=O)[O-])cc2)c2c1C(c1ccc(OC(F)F)cc1)N1C(=N2)C(=O)Nc2ccccc21 (centres undefined),i,i,i,i,i,.,.,.,.,.,.,
c1ccc(-c2nc3c(ccc4ccccc43)[nH]2)nc1,i,-6.24*,i,i,i,i,i,-9.0%*,28.0%*,i,i,
Fc1ccccc1N1CCN(C2CCN(Cc3c[nH]c4ccccc34)CC2)CC1,i,-5.25*,i,i,i,148.5%*,i,19.0%*,58.5%*,i,.,
COc1ccc(Nc2cc(C)nc3ccccc23)cc1,i,-5.09*,-6*,i,i,-131.5%*,i,-21.0%*,48.5%*,i,i,
C[C@@H]1CCC2[C@](C)(CO)[C@@H](O)CC[C@]2(C)[C@@]12CC[C@@](CO)(CC(=O)O)O2 (some centres undefined),i,i,i,i,i,.,.,.,.,.,.,
N#Cc1ccc(COC(=O)c2ccc3c(c2)OCO3)cc1,i,i,i,i,i,.,.,.,.,.,.,
COc1ccc2c(c1)c1ncn(CCN3CCCCC3)c(=O)c1n2C,i,i,i,i,i,.,.,.,.,.,.,
CC(=O)c1sc2nsc(SCCN3CCCC3)c2c1N,i,-5.16*,i,i,i,232.5%*,i,i,35.5%*,i,.,
O=C(O)/C=C/C(=O)Nc1ccc(C2(c3ccc(NC(=O)/C=C/C(=O)O)cc3)c3ccccc3-c3ccccc32)cc1,i,i,i,i,i,.,.,.,.,.,.,
CCCCN1C(=O)/C(=C/C=C2\Oc3ccccc3N2CC)SC1=S,i,i,i,i,34.8*,338.5%*,i,99.0%*,i,i,i,
Cc1nc2cc(NC(=O)N3CCCC3)ccc2n1C,i,i,i,i,i,.,.,.,.,.,.,
c1cnc2c(C3NCCc4c3[nH]c3ccccc43)cccc2c1 (centres undefined),i,-6.6*,i,i,i,i,i,i,71.5%*,49.5%*,i,
COc1ccc(-c2cc(=O)c3ccccc3o2)cc1,i,i,i,i,i,.,.,.,.,.,.,
COc1ccc(CCn2c(SCCN3CCCCC3)nc3ccccc3c2=O)cc1OC,i,-9.23*,i,i,i,.,.,.,.,59.1%*,i,TRPC4 spec 2=36.5%*;TRPC4 spec=-12.6%*;HEK293 MPD ctr 2-1=i;HEK293 MPD ctr-1=-153.0%*
